From ChEMBL document CHEMBL1208778, “Synthesis and anti-cancer activity of chalcone linked imidazolones” (2010)

Assays:
Type in all cases: functional
[1] = test system: SK-MEL-2; experiment: Growth inhibition of human SK-MEL-2 cells
How it was run: (§1)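 Five-dose testing was run within the NCI (Bethesda) in vitro Anticancer Screen Program on a panel of 53 human tumour cell lines from nine cancer types. Growth inhibition is reported as GI50.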

[2] = test system: SNB-75; experiment: Growth inhibition of human SNB75 cells
How it was run: (§2)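 Compounds that passed a preliminary screen were tested at five doses in the NCI (Bethesda) in vitro Anticancer Screen Program against a 53-line human tumour panel spanning leukemia, lung, colon, CNS, melanoma, ovarian, renal, prostate and breast. Growth inhibition is reported as GI50.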

[3] = test system: MCF7; experiment: Cell cycle arrest in human MCF7 cells assessed as accumulation at G1 phase at 30 uM after 24 hrs by FACS analysis
How it was run: (§3)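 MCF-7 cells were treated at 30 µM for 24 h alongside a DMSO control. Fractions in G0, G1, S and G2/M phases were measured by FACS, and values are means of three experiments.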

[4] = Growth inhibition of human Hs 578T cells; how it was run: as §1
[5] = test system: SW-620; experiment: Growth inhibition of human SW620 cells; how it was run: as §2
[6] = test system: KM12; experiment: Growth inhibition of human KM12 cells; how it was run: as §1
[7] = test system: SNB-19; experiment: Growth inhibition of human SNB19 cells; how it was run: as §2
[8] = test system: NCI-H322M; experiment: Growth inhibition of human NCI-H322M cells; how it was run: as §1
[9] = test system: HCT-116; experiment: Growth inhibition of human HCT116 cells; how it was run: as §1
[10] = test system: SN12C; experiment: Growth inhibition of human SN12C cells; how it was run: as §2
[11] = test system: HOP-92; experiment: Growth inhibition of human HOP92 cells; how it was run: as §1
[12] = test system: OVCAR-5; experiment: Growth inhibition of human OVCAR5 cells; how it was run: as §1
[13] = test system: SF-295; experiment: Growth inhibition of human SF295 cells; how it was run: as §1
[14] = test system: MCF7; experiment: Cell cycle arrest in human MCF7 cells assessed as accumulation at G2/M phase at 10 uM after 24 hrs by FACS analysis
How it was run: (§4)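 MCF-7 breast carcinoma cells were exposed to 10 µM test compound for 24 h, with DMSO as the vehicle control. Cell-cycle distribution was read by FACS as the percentage of cells in G0, G1, S and G2/M.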

[15] = test system: A549; experiment: Growth inhibition of human A549 cells; how it was run: as §1
[16] = test system: SK-OV-3; experiment: Growth inhibition of human SKOV3 cells; how it was run: as §2
[17] = test system: MCF7; experiment: Growth inhibition of human MCF7 cells; how it was run: as §1
[18] = test system: BT-549; experiment: Growth inhibition of human BT549 cells; how it was run: as §1
[19] = test system: MDA-MB-435; experiment: Growth inhibition of human MDA-MB-435 cells; how it was run: as §1
[20] = test system: MCF7; experiment: Cell cycle arrest in human MCF7 cells assessed as accumulation at G0 phase at 10 uM after 24 hrs by FACS analysis; how it was run: as §4
[21] = test system: UACC-257; experiment: Growth inhibition of human UACC257 cells; how it was run: as §2
[22] = test system: NCI-H522; experiment: Growth inhibition of human NCI-H522 cells; how it was run: as §1
[23] = test system: UO-31; experiment: Growth inhibition of human UO31 cells; how it was run: as §2
[24] = test system: NCI-H460; experiment: Growth inhibition of human NCI-H460 cells; how it was run: as §1
[25] = test system: SF-539; experiment: Growth inhibition of human SF539 cells; how it was run: as §1
[26] = test system: RXF 393; experiment: Growth inhibition of human RXF393 cells; how it was run: as §1
[27] = Growth inhibition of human RPMI8266 cells; how it was run: as §1
[28] = test system: U-251; experiment: Growth inhibition of human U251 cells; how it was run: as §2
[29] = test system: T47D; experiment: Growth inhibition of human T47D cells; how it was run: as §2
[30] = test system: COLO 205; experiment: Growth inhibition of human COLO205 cells; how it was run: as §1
[31] = test system: SK-MEL-28; experiment: Growth inhibition of human SK-MEL-28 cells; how it was run: as §1
[32] = test system: SK-MEL-5; experiment: Growth inhibition of human SK-MEL-5 cells; how it was run: as §1
[33] = test system: NCI-H226; experiment: Growth inhibition of human NCI-H226 cells; how it was run: as §1
[34] = test system: 786-0; experiment: Growth inhibition of human 786-0 cells; how it was run: as §1
[35] = test system: UACC-62; experiment: Growth inhibition of human UACC62 cells; how it was run: as §2
[36] = test system: HCT-15; experiment: Growth inhibition of human HCT15 cells; how it was run: as §1
[37] = test system: OVCAR-3; experiment: Growth inhibition of human OVCAR-3 cells; how it was run: as §1
[38] = test system: SF-268; experiment: Growth inhibition of human SF268 cells; how it was run: as §1
[39] = test system: MCF7; experiment: Cell cycle arrest in human MCF7 cells assessed as accumulation at S phase at 10 uM after 24 hrs by FACS analysis; how it was run: as §4
[40] = test system: LOX IMVI; experiment: Growth inhibition of human LOXIMVI cells; how it was run: as §1
[41] = test system: M14; experiment: Growth inhibition of human M14 cells; how it was run: as §1
[42] = test system: OVCAR-4; experiment: Growth inhibition of human OVCAR4 cells; how it was run: as §1
[43] = test system: MCF7; experiment: Cell cycle arrest in human MCF7 cells assessed as accumulation at G2/M phase at 30 uM after 24 hrs by FACS analysis; how it was run: as §3
[44] = test system: EKVX; experiment: Growth inhibition of human EKVX cells; how it was run: as §1
[45] = test system: Malme-3M; experiment: Growth inhibition of human MALME-3M cells; how it was run: as §1
[46] = test system: NCI-H23; experiment: Growth inhibition of human NCI-H23 cells; how it was run: as §1
[47] = test system: HT-29; experiment: Growth inhibition of human HT-29 cells; how it was run: as §1
[48] = test system: TK-10; experiment: Growth inhibition of human TK10 cells; how it was run: as §2
[49] = test system: OVCAR-8; experiment: Growth inhibition of human OVCAR8 cells; how it was run: as §1
[50] = test system: HCC 2998; experiment: Growth inhibition of human HCC2998 cells; how it was run: as §1
[51] = test system: NCI/ADR-RES; experiment: Growth inhibition of human NCI/ADR-RES cells; how it was run: as §1
[52] = test system: MCF7; experiment: Cell cycle arrest in human MCF7 cells assessed as accumulation at G0 phase at 30 uM after 24 hrs by FACS analysis; how it was run: as §3
[53] = test system: MCF7; experiment: Cell cycle arrest in human MCF7 cells assessed as accumulation at S phase at 30 uM after 24 hrs by FACS analysis; how it was run: as §3
[54] = test system: MDA-MB-231; experiment: Growth inhibition of human MDA-MB-231 cells; how it was run: as §1
[55] = test system: A498; experiment: Growth inhibition of human A498 cells; how it was run: as §1
[56] = test system: CAKI-1; experiment: Growth inhibition of human Caki1 cells; how it was run: as §1
[57] = test system: K562; experiment: Growth inhibition of human K562 cells; how it was run: as §1
[58] = test system: ACHN; experiment: Growth inhibition of human ACHN cells; how it was run: as §1
[59] = test system: HOP-62; experiment: Growth inhibition of human HOP62 cells; how it was run: as §1
[60] = test system: MCF7; experiment: Cell cycle arrest in human MCF7 cells assessed as accumulation at G1 phase at 10 uM after 24 hrs by FACS analysis; how it was run: as §4

`O=C(/C=C/c1cccc(O)c1)c1cccc(-n2cc(-c3ccc(Cl)cc3)[nH]c2=O)c1` showed a GI50 [1] of 2070 nM, a GI50 [2] of 1460 nM and an Activity [3] of 58.33%. The GI50 [4] was 4000 nM, the GI50 [5] was 1620 nM and the GI50 [6] was 1340 nM. It also gave a GI50 [7] of 1920 nM, a GI50 [8] of 2520 nM and a GI50 [9] of 1230 nM. For the same compound, the GI50 [10] was 1950 nM, the GI50 [11] was 1600 nM and the GI50 [12] was 2190 nM. It also gave a GI50 [13] of 1790 nM, an Activity [14] of 23.63% and a GI50 [15] of 3550 nM. For the same compound, the GI50 [16] was 4210 nM, the GI50 [17] was 1270 nM and the GI50 [18] was 1450 nM. For the same compound, the GI50 [19] was 2060 nM, the Activity [20] was 3.1% and the GI50 [21] was 4070 nM. The GI50 [22] was 1650 nM, the GI50 [23] was 550 nM and the GI50 [24] was 2410 nM. For the same compound, the GI50 [25] was 1680 nM, the GI50 [26] was 1510 nM and the GI50 [27] was 1550 nM. The GI50 [28] was 580 nM, the GI50 [29] was 1920 nM and the GI50 [30] was 2290 nM. For the same compound, the GI50 [31] was 3640 nM, the GI50 [32] was 1530 nM and the GI50 [33] was 2310 nM. For the same compound, the GI50 [34] was 1570 nM, the GI50 [35] was 1850 nM and the GI50 [36] was 2330 nM. For the same compound, the GI50 [37] was 1560 nM, the GI50 [38] was 1780 nM and the Activity [39] was 13.92%. The GI50 [40] was 1570 nM, the GI50 [41] was 2010 nM and the GI50 [42] was 2210 nM. The Activity [43] was 10.8%, the GI50 [44] was 2400 nM and the GI50 [45] was 1830 nM. It also gave a GI50 [46] of 2780 nM, a GI50 [47] of 1900 nM and a GI50 [48] of 2830 nM. It also gave a GI50 [49] of 990 nM, a GI50 [50] of 13700 nM and a GI50 [51] of 2200 nM. The Activity [52] was 17.17%, the Activity [53] was 13.7% and the GI50 [54] was 3350 nM. It also gave a GI50 [55] of 3710 nM, a GI50 [56] of 1720 nM and a GI50 [57] of 400 nM. It also gave a GI50 [58] of 1840 nM, a GI50 [59] of 2360 nM and an Activity [60] of 59.35%.
